Laboratory results reported in ChEMBL document CHEMBL4261557, “MAO inhibitory activity of bromo-2-phenylbenzofurans: synthesis, in vitro study, and docking calculations” (Medchemcomm, 2017).

How the values were obtained:
[1] = biological target: T1, Amine oxidase [flavin-containing] B (Homo sapiens, UniProt P27338); assay: biochemical
T1 sequence (P27338 whole entry): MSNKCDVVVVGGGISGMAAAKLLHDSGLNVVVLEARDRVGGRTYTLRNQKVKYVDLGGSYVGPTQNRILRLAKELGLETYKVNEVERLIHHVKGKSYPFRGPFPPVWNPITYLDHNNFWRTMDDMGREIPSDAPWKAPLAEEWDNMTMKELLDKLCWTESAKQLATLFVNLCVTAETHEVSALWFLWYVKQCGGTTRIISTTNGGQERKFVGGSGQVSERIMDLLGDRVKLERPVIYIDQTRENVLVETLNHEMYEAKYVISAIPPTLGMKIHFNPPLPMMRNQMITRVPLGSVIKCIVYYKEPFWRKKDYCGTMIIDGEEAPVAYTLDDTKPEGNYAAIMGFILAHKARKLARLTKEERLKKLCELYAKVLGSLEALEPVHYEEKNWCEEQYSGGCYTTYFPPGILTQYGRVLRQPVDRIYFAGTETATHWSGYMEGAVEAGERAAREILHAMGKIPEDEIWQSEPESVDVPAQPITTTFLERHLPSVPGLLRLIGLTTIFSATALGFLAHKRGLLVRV

[2] = biological target: T2, Amine oxidase [flavin-containing] A (Homo sapiens, UniProt P21397); assay: (§1) Inhibition of recombinant human MAO-A expressed in baculovirus infected insect cells assessed as reduction in H2O2 production using p-tyramine as substrate pretreated for 15 mins followed by substrate addition and measured over 15 mins by Amplex red reagent based fluorimetric assay
T2 sequence (P21397 whole entry): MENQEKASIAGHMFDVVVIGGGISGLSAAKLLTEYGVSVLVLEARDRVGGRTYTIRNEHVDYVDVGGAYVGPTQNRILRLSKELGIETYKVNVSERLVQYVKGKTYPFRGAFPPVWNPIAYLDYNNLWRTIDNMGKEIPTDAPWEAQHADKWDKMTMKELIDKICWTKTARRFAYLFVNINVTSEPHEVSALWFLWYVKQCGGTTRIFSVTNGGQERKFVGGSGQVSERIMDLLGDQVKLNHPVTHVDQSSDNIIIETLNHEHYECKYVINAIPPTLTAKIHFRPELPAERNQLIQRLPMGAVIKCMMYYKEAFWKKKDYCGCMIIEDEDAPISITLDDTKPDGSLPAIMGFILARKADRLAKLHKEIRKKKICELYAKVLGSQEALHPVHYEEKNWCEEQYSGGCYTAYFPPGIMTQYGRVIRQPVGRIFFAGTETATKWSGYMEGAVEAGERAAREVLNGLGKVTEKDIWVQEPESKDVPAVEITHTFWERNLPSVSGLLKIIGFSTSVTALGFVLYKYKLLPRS

Homo sapiens = species on record: Homo sapiens; assay: Selectivity index, ratio of IC50 for recombinant human MAO-A expressed in baculovirus infected insect cells to IC50 for recombinant human MAO-B expressed in baculovirus infected insect cells
Procedure, shortened: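 Ratio of IC50 against hMAO-A to IC50 against hMAO-B, both measured by the Amplex Red/p-tyramine fluorimetric assay with recombinant enzymes from insect cells.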

SH-SY5Y = assay: Cytotoxicity against human SH-SY5Y cells assessed as reduction in cell viability at 1 to 10 uM after 24 hrs by MTT assay; assay type: cell-based
Procedure, shortened: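 SH-SY5Y neuroblastoma cells seeded at 1.106 mL–1, incubated overnight, then exposed 24 h to compound at 1 or 10 μM in 1% DMSO; 1% DMSO as negative control. MTT (5 mg ml–1 in PBS, 10%) added for 2 h at 37 °C, crystals dissolved in DMSO, absorbance 540 nm; viability = treated/control absorbance × 100. Mean ± S.E.M., ≥5 cultures.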

[3] = biological target: T2, Amine oxidase [flavin-containing] A; assay: as §1, with “production at 100 uM” for “production”, “assay relative to control” for “assay”; conditions: 0.25 h
[4] = biological target: T1, Amine oxidase [flavin-containing] B; assay: as §1, with “MAO-B” for “MAO-A”, “production at 100 uM” for “production”, “assay relative to control” for “assay”; conditions: 0.25 h
Procedure, shortened: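 hMAO-B from baculovirus-infected BTI-TN-5B1-4 insect cells, 7.5 μg protein, matched to 165 pmol p-tyramine/min. Preincubated with inhibitor in 0.05 M phosphate buffer pH 7.4, 15 min at 37 °C. Started with 200 μM Amplex Red, 1 U mL–1 HRP, 1 mM p-tyramine (final). Fluorescence (ex 545/em 590 nm) over 15 min at 37 °C, minus no-enzyme background; percent inhibition at 100 μM.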

Structure (SMILES) | IC50 [1] [µM] | IC50 [2] [µM] | inhibition at 100 µM [3] [%] | inhibition at 100 µM [4] [%] | Ratio IC50 (Homo sapiens) | Activity (SH-SY5Y)
Brc1cccc(-c2cc3ccccc3o2)c1 | 1.17 | 100 | 51 |  | 85.5 | Non-Toxic
Cc1ccc2oc(-c3ccc(Br)cc3)cc2c1 | 100 | > 100 |  | 46.1 |  | Non-Toxic
Cc1cccc2cc(-c3ccccc3Br)oc12 | 9.68 | 100 | 44.8 |  | 11.5 | Non-Toxic
Cc1cccc2cc(-c3ccccc3)oc12 | 10.7 | 100 | 53.9 |  | 9.3 | Non-Toxic
Cc1cccc2cc(-c3ccc(Br)cc3)oc12 | 0.95 | 100 | 46.8 |  | 95.2 | Non-Toxic

Further lines, with some results ahead:

IC50 [1] [µM] | IC50 [2] [µM] | inhibition at 100 µM [3] [%] | inhibition at 100 µM [4] [%] | Structure (SMILES) | Ratio IC50 (Homo sapiens) | Activity (SH-SY5Y)
> 100 | > 100 |  |  | c1ccc(-c2cc3ccccc3o2)cc1 |  | Non-Toxic
0.88 | > 100 |  |  | Cc1ccc2oc(-c3ccccc3)cc2c1 | > 114 | Non-Toxic
0.2 | 11 |  |  | Cc1ccc2oc(-c3ccccc3Br)cc2c1 | 55 | Non-Toxic
1.13 | 8.12 |  |  | Brc1ccccc1-c1cc2ccccc2o1 | 7.2 | Non-Toxic
0.25 | > 100 |  |  | Cc1ccc2oc(-c3cccc(Br)c3)cc2c1 | > 400 | Non-Toxic
0.34 | > 100 |  |  | Brc1ccc(-c2cc3ccccc3o2)cc1 | > 294 | Non-Toxic
3.98 | > 100 |  |  | Cc1cccc2cc(-c3cccc(Br)c3)oc12 | > 25.2 | Non-Toxic
